# Measurements from ChEMBL document CHEMBL2034946, “Synthesis and biological evaluation of cyclic sulfamide derivatives as 11β-hydroxysteroid dehydrogenase 1 inhibitors” (ACS Med Chem Lett, 2012).
# Tests used:
# Mus musculus [1] = assay: Ex-vivo inhibition of 11betaHSD1 in C57BL/6 mouse liver at 20 mg/kg, po after 2 hrs by ELISA; assay type: functional; conditions: C57BL/6, Liver
# Procedure, shortened: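 Normal mice given 20 mpk orally; liver tissue taken 2 h after dosing and 11β-HSD1 activity measured ex vivo as % inhibition relative to vehicle.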
# [2] = biological target: 11-beta-hydroxysteroid dehydrogenase 1 (Homo sapiens, UniProt P28845); assay: Inhibition of human 11beta-HSD1 expressed in CHO-K1 cells using cortisone as substrate after 3 hrs by HTRF assay; assay type: cell-based; conditions: read-out: IC50
# Procedure, shortened: (§1)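 Cells overexpressing human or mouse 11β-HSD1 incubated with cortisone plus compound for 3 h; cortisol measured by HTRF. IC50 fitted from concentration-dependent inhibition curves; means ± SEM of triplicate experiments.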
# [3] = Metabolic stability in human liver microsomes assessed as compound remaining after 30 mins; assay type: ADME, Microsome; conditions: read-out: Stability
# Procedure, shortened: (§2)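 Human and rat liver microsomes incubated with compound for 30 min; stability reported as percent parent compound remaining.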
# Mus musculus [4] = assay: Ex-vivo inhibition of 11betaHSD1 in C57BL/6 mouse fat at 20 mg/kg, po after 2 hrs by ELISA; assay type: functional; conditions: C57BL/6, 2 h
# Procedure, shortened: (§3)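 Normal mice dosed orally (1, 5, 10 or 20 mpk); 11β-HSD1 activity in fat tissue measured ex vivo 2 h post-dose.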
# [5] = Metabolic stability in rat liver microsomes assessed as compound remaining after 30 mins; assay type: ADME, Microsome; conditions: read-out: Stability; procedure, shortened: as §2
# [6] = biological target: 11-beta-hydroxysteroid dehydrogenase 1 (Mus musculus, UniProt P50172); assay: Inhibition of mouse 11beta-HSD1 expressed in CHO-K1 cells using cortisone as substrate after 3 hrs by HTRF assay; assay type: cell-based; procedure, shortened: as §1
# [7] = Terminal elimination half life in cynomolgus monkey at 10 mg/kg, po; assay type: ADME, organism-based, Macaca fascicularis; design: dose 10 mg/kg, route oral; conditions: in vivo, read-out: beta t1/2 (converted)
# Mus musculus [8] = assay: Ex-vivo inhibition of 11betaHSD1 in po dosed C57BL/6 mouse fat after 2 hrs by ELISA; assay type: functional, organism-based; procedure, shortened: as §3
# [9] = Cmax in Sprague-Dawley rat at 10 mg/kg, po; assay type: ADME, organism-based; design: dose 10 mg/kg, route oral; conditions: in vivo
# [10] = AUC in cynomolgus monkey at 10 mg/kg, po; assay type: ADME, organism-based, Macaca fascicularis; design: dose 10 mg/kg, route oral; conditions: plasma
# Cytochrome P450 2C19 = Cytochrome P450 2C19 (Homo sapiens, UniProt P33261); assay: Inhibition of CYP2C19 incubated for 20 mins prior to substrate addition measured after 20 mins by fluorimetric assay; assay type: ADME
# [11] = Cmax in cynomolgus monkey at 10 mg/kg, po; assay type: ADME, organism-based, Macaca fascicularis; design: dose 10 mg/kg, route oral; conditions: in vivo
# [12] = Clearance in Sprague-Dawley rat at 10 mg/kg, po; assay type: ADME, organism-based; design: dose 10 mg/kg, route oral; conditions: in vivo
# [13] = AUC in Sprague-Dawley rat at 10 mg/kg, po; assay type: ADME, organism-based; design: dose 10 mg/kg, route oral; conditions: plasma
# Mus musculus [14] = assay: Ex-vivo inhibition of 11betaHSD1 in C57BL/6 mouse fat at 5 mg/kg, po after 2 hrs by ELISA; assay type: functional; conditions: C57BL/6, 2 h; procedure, shortened: as §3
# Cynomolgus monkey [15] = assay: Ex-vivo inhibition of 11beta-HSD1 in cynomolgus monkey inguinal fat at 10 mg/kg, po after 2 hrs by ELISA; assay type: functional; conditions: Macaca fascicularis
# Procedure, shortened: (§4)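 Cynomolgus monkeys dosed orally at 10 mpk; 11β-HSD1 activity measured ex vivo in shoulder, inguinal and abdominal cavity fat at 2 h. Means, n = 2 monkeys per group, versus vehicle.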
# [16] = Metabolic stability in plasma at 10 uM after 30 mins; assay type: ADME, cell-free; conditions: read-out: Stability
# Procedure, shortened: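 Compound incubated in plasma for 30 min; stability given as percent remaining.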
# Cynomolgus monkey [17] = assay: Ex-vivo inhibition of 11beta-HSD1 in cynomolgus monkey shoulder fat at 10 mg/kg, po after 2 hrs by ELISA; assay type: functional; conditions: Macaca fascicularis; procedure, shortened: as §4
# Mus musculus [18] = assay: Ex-vivo inhibition of 11betaHSD1 in C57BL/6 mouse fat at 1 mg/kg, po after 2 hrs by ELISA; assay type: functional; conditions: C57BL/6, 2 h; procedure, shortened: as §3
# Cytochrome P450 3A4 = Cytochrome P450 3A4 (Homo sapiens, UniProt P08684); assay: Inhibition of CYP3A4 incubated for 20 mins prior to substrate addition measured after 20 mins by fluorimetric assay; assay type: ADME
# Cynomolgus monkey [19] = assay: Ex-vivo inhibition of 11beta-HSD1 in cynomolgus monkey abdominal fat at 10 mg/kg, po after 2 hrs by ELISA; assay type: functional; conditions: Macaca fascicularis, Abdomen; procedure, shortened: as §4
# Cytochrome P450 2D6 = Cytochrome P450 2D6 (Homo sapiens, UniProt P10635); assay: Inhibition of CYP2D6 incubated for 20 mins prior to substrate addition measured after 20 mins by fluorimetric assay; assay type: ADME
# [20] = Oral bioavailability in Sprague-Dawley rat at 10 mg/kg; assay type: ADME, organism-based; conditions: in vivo
# [21] = Terminal elimination half life in Sprague-Dawley rat at 10 mg/kg, po; assay type: ADME, organism-based; design: dose 10 mg/kg, route oral; conditions: in vivo, read-out: beta t1/2 (converted)
# Mus musculus [22] = assay: Ex-vivo inhibition of 11betaHSD1 in C57BL/6 mouse fat at 10 mg/kg, po after 2 hrs by ELISA; assay type: functional; conditions: C57BL/6, 2 h; procedure, shortened: as §3
# [23] = Aqueous solubility of the compound; assay type: physicochemical; conditions: buffer
# Cytochrome P450 2C9 = Cytochrome P450 2C9 (Homo sapiens, UniProt P11712); assay: Inhibition of CYP2C9; assay type: ADME
# [24] = biological target: T1, 11-beta-hydroxysteroid dehydrogenase type 2 (Homo sapiens) (UniProt P80365); assay: Inhibition of human 11beta-HSD2 expressed in HEK293 cells using […] as substrate at 10 uM after 24 hrs by HTRF assay; assay type: cell-based
# T1 sequence (whole entry): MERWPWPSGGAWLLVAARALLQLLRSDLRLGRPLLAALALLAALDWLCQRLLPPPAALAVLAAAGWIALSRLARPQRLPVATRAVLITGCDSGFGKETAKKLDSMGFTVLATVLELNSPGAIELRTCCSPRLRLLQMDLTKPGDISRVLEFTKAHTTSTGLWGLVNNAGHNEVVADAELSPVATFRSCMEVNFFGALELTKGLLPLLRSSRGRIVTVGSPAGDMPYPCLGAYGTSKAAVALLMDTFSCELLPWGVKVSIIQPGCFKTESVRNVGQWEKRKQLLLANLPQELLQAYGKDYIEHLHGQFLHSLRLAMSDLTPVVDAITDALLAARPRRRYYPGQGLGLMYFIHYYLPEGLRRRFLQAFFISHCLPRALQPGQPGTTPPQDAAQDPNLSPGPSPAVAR
# Cytochrome P450 1A2 = biological target: T2, Cytochrome P450 1A2 (Homo sapiens, UniProt P05177); assay: Inhibition of CYP1A2 incubated for 20 mins prior to substrate addition measured after 20 mins by fluorimetric assay; assay type: ADME
# T2 sequence (P05177 whole entry): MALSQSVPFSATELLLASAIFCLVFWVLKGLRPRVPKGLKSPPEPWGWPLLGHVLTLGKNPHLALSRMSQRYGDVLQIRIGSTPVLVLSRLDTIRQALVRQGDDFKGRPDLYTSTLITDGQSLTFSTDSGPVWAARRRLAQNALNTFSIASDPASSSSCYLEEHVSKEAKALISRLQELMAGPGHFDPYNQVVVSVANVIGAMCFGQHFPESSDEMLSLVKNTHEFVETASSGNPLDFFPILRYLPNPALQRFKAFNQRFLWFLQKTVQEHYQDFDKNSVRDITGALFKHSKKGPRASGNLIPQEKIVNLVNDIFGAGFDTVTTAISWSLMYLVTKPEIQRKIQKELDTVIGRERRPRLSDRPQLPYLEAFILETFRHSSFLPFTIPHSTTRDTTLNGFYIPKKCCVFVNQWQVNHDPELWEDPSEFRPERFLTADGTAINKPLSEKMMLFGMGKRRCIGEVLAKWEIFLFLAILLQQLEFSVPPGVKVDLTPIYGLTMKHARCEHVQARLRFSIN
# Chain of 11-beta-hydroxysteroid dehydrogenase 1 (Mus musculus, UniProt P50172) (P50172 whole entry): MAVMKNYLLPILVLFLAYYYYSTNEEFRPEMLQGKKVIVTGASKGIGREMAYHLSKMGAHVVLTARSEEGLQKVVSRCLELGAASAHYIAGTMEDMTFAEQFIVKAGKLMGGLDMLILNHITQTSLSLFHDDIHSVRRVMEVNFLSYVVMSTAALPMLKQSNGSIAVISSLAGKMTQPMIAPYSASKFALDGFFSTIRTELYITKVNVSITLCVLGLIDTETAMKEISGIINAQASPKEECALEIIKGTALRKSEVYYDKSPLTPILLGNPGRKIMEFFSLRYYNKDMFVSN
# Chain of 11-beta-hydroxysteroid dehydrogenase 1 (Homo sapiens, UniProt P28845) (P28845 whole entry): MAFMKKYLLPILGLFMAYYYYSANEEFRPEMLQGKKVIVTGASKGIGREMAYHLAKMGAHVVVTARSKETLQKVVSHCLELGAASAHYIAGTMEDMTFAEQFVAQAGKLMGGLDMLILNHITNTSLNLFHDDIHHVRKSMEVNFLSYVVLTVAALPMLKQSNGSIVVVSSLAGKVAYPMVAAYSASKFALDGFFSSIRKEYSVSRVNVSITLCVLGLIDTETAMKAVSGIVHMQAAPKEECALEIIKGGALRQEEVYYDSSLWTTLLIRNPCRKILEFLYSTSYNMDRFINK
# Chain of Cytochrome P450 2C19 (P33261 whole entry): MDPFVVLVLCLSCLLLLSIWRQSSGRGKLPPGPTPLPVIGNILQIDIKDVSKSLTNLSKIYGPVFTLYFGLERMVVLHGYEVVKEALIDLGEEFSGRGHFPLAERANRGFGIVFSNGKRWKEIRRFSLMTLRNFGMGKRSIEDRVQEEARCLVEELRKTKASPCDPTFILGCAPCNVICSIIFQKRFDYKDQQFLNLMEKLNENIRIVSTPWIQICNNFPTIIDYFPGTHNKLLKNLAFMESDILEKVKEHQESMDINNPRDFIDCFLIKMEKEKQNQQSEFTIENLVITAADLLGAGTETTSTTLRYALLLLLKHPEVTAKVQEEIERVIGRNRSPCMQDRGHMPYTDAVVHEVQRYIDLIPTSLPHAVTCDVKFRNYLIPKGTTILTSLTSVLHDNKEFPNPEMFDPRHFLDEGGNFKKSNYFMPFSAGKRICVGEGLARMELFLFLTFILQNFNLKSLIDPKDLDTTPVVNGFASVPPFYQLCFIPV
# Chain of Cytochrome P450 3A4 (P08684 whole entry): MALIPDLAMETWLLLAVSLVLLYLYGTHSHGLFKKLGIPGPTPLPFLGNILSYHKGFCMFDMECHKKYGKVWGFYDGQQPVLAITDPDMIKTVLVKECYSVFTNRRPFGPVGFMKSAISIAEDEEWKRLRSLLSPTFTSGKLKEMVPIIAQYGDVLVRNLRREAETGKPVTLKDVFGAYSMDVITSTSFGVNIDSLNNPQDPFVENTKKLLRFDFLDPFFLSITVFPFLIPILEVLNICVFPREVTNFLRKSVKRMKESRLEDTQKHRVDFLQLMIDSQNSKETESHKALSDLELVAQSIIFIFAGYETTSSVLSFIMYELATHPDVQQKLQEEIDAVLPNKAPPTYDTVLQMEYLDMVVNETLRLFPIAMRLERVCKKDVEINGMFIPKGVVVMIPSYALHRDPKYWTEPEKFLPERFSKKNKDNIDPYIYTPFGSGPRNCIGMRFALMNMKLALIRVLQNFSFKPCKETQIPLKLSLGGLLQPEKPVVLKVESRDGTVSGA
# Chain of Cytochrome P450 2C9 (P11712 whole entry): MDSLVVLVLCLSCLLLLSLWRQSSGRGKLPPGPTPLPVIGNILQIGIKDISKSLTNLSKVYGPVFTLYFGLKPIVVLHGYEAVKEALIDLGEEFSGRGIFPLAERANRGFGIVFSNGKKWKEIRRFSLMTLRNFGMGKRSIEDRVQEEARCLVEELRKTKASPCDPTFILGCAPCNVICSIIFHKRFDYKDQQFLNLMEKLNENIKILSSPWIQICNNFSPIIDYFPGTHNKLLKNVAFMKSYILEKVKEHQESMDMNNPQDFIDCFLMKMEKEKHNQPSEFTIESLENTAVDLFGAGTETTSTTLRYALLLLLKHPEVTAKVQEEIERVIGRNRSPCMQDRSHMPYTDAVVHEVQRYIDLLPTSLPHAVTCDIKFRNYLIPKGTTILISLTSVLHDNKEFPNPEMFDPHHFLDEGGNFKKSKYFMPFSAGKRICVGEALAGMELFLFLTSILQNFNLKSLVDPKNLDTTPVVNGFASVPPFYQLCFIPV
# Chain of Cytochrome P450 2D6 (P10635 whole entry): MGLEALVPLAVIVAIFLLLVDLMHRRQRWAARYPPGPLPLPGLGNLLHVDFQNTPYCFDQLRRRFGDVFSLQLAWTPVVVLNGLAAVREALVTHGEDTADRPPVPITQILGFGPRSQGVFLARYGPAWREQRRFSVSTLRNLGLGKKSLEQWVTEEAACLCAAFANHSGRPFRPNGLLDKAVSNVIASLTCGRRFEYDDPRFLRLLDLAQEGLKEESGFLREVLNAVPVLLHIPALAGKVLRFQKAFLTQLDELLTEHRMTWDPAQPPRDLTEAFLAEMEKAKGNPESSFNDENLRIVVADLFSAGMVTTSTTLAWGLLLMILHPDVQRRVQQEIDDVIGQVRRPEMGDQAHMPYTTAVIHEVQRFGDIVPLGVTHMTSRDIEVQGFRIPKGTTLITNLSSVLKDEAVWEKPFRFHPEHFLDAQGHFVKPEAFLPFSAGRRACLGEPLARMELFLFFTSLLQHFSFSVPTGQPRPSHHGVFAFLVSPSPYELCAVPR
smiles,measurement,setting,value
CN(CC(=O)N[C@H]1C2CC3CC1C[C@](C(N)=O)(C3)C2)S(=O)(=O)N(C)c1c(Cl)cc(Cl)cc1Cl,inhibition in vivo at 20 mg/kg,Mus musculus [1],57.8%
same,IC50,[2],1 nM
same,remaining at 0.5 h,[3],21%
same,inhibition in vivo at 20 mg/kg,Mus musculus [4],33.3%
same,remaining at 0.5 h,[5],7%
same,IC50,[6],2 nM
NC(=O)[C@]12CC3CC(C1)[C@@H](NC(=O)CN1CCCN(c4ccccc4F)S1(=O)=O)C(C3)C2,IC50,[2],14 nM
same,IC50,[6],170 nM
O=C(CN1CCCN(CCc2ccccc2)S1(=O)=O)NC1C2CC3CC(C2)CC1C3 (configuration not stated),IC50,[2],1660 nM
NC(=O)[C@]12CC3CC(C1)[C@@H](NC(=O)CN1CCCN(c4cccc(F)c4)S1(=O)=O)C(C3)C2,IC50,[2],50 nM
same,IC50,[6],140 nM
CC1CN(CC(=O)N[C@H]2C3CC4CC2C[C@](C(N)=O)(C4)C3)S(=O)(=O)N(c2c(Cl)cc(Cl)cc2Cl)C1 (mixture of isomers),half-life,[7],3.4 h
same,inhibition,Mus musculus [8],Dose-dependent effect
same,Cmax,[9],3100 ng/mL
same,AUC,[10],35600 ng·h/mL
same,INH,Cytochrome P450 2C19,> 100 µM
same,Cmax,[11],6400 ng/mL
same,CL/F,[12],11.7 mL/min/kg
same,AUC,[13],15700 ng·h/mL
same,inhibition in vivo at 5 mg/kg,Mus musculus [14],90.4%
same,inhibition in vivo at 10 mg/kg,Cynomolgus monkey [15],83%
same,"remaining at 0.5 h, 10 µM",[16],100%
same,IC50,[2],1 nM
same,inhibition in vivo at 10 mg/kg,Cynomolgus monkey [17],87%
same,inhibition in vivo at 1 mg/kg,Mus musculus [18],76.6%
same,INH,Cytochrome P450 3A4,> 100 µM
same,inhibition in vivo at 10 mg/kg,Cynomolgus monkey [19],81%
same,INH,Cytochrome P450 2D6,> 100 µM
same,bioavailability,[20],68.8%
same,half-life,[21],3.8 h
same,inhibition in vivo at 10 mg/kg,Mus musculus [22],90.7%
same,solubility,[23],361 µM
same,remaining at 0.5 h,[3],93%
same,inhibition in vivo at 20 mg/kg,Mus musculus [4],95.9%
same,remaining at 0.5 h,[5],78%
same,INH,Cytochrome P450 2C9,> 100 µM
same,inhibition,[24],20%
same,IC50,[6],2 nM
same,INH,Cytochrome P450 1A2,> 100 µM
C=C1CN(CC(=O)N[C@H]2C3CC4CC2C[C@](C(N)=O)(C4)C3)S(=O)(=O)N(c2c(Cl)cc(Cl)cc2Cl)C1,IC50,[2],14 nM
same,inhibition in vivo at 20 mg/kg,Mus musculus [4],82.1%
same,IC50,[6],8 nM
NC(=O)[C@]12CC3CC(C1)[C@@H](NC(=O)CN1CC4(CC4)CN(c4c(Cl)cc(Cl)cc4Cl)S1(=O)=O)C(C3)C2,IC50,[2],5 nM
same,inhibition in vivo at 20 mg/kg,Mus musculus [4],39.6%
same,IC50,[6],23 nM
NC(=O)[C@]12CC3CC(C1)[C@@H](NC(=O)CN1CCCN(c4ccc(F)cc4)S1(=O)=O)C(C3)C2,IC50,[2],351000 nM
same,IC50,[6],15500 nM
